What was measured:
Histone deacetylase 1 = Histone deacetylase 1 (Homo sapiens, UniProt Q13547); test: Inhibition of HDAC1 (unknown origin)
Histone deacetylase 3 = Histone deacetylase 3 (Homo sapiens, UniProt O15379); test: Inhibition of HDAC3 (unknown origin)
[1] = Unbound volume of distribution in Wistar Han rat at 2 mg/kg, iv or 10 mg/kg, po; type: ADME, organism-based; conditions: in vivo
[2] = Apparent permeability of the compound; type: ADME; conditions: not told
[3] = Half life in Wistar Han rat at 2 mg/kg, iv or 10 mg/kg, po; type: ADME, organism-based; conditions: in vivo
Histone deacetylase 2 = Histone deacetylase 2 (Homo sapiens, UniProt Q92769); test: Inhibition of HDAC2 (unknown origin)
[4] = biological target: T1, Class 1 histone deacetylase (Homo sapiens, UniProt Q13547+O15379+Q92769+Q9BY41); test: Inhibition of Class 1 HDAC in VSV-G-pseudotyped HIV infected human 2C4 cell Jurkat model assessed as reactivation of HIV latency in presence of 0.1% NHS by fluorescent reporter gene assay
Procedure, shortened: (§1)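 Latently infected Jurkat 2C4 cells (HIV latency model) were tested for reactivation of silenced provirus in parallel at two normal human serum levels: 0.1% and 5%. The paired runs gauge the potency shift from plasma protein binding.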

[5] = Oral bioavailability in Wistar Han rat at 10 mg/kg; type: ADME, organism-based; conditions: in vivo
[6] = biological target: T2, Protein deacetylase HDAC6 (Homo sapiens, UniProt Q9UBN7); test: Inhibition of HDAC6 (unknown origin)
T2 sequence (Q9UBN7 whole entry): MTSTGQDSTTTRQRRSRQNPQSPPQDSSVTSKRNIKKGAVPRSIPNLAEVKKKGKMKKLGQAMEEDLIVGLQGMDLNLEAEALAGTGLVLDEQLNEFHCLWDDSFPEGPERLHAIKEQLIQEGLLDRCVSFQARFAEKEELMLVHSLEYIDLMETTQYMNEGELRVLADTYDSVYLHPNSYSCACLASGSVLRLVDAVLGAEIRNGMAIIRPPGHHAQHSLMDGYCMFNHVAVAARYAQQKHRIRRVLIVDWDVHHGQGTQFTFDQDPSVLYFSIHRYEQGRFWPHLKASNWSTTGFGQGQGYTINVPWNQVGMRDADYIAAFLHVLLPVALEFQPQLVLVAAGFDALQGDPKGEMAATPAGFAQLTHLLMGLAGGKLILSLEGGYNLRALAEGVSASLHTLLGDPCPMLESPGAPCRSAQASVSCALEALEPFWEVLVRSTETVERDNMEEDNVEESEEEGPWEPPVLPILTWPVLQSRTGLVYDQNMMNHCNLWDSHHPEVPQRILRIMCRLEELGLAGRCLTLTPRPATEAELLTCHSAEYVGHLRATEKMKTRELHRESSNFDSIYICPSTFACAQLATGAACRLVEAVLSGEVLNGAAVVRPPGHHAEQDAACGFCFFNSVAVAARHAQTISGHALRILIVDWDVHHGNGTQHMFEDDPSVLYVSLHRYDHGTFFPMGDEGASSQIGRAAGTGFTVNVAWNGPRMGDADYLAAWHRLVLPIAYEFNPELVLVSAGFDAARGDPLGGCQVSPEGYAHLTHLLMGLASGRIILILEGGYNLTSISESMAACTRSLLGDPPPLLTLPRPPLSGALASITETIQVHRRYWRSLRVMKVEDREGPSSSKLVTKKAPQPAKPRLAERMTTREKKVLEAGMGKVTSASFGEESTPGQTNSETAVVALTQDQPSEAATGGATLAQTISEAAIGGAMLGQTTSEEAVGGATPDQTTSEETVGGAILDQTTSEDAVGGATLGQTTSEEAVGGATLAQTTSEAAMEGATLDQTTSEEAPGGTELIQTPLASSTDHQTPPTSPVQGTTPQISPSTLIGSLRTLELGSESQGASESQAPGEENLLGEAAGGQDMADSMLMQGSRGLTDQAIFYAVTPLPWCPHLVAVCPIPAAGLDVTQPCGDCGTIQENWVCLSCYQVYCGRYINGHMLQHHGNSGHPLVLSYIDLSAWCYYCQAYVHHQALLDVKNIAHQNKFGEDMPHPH

[7] = Unbound clearance in Wistar Han rat at 2 mg/kg, iv or 10 mg/kg, po; type: ADME, organism-based; conditions: in vivo
[8] = biological target: T1, Class 1 histone deacetylase; test: Inhibition of Class 1 HDAC in VSV-G-pseudotyped HIV infected human 2C4 cell Jurkat model assessed as reactivation of HIV latency in presence of 5% NHS by fluorescent reporter gene assay; procedure, shortened: as §1
Histone deacetylase 8 = biological target: T3, Histone deacetylase 8 (Homo sapiens, UniProt Q9BY41); test: Inhibition of HDAC8 (unknown origin)
T3 sequence (Q9BY41 whole entry): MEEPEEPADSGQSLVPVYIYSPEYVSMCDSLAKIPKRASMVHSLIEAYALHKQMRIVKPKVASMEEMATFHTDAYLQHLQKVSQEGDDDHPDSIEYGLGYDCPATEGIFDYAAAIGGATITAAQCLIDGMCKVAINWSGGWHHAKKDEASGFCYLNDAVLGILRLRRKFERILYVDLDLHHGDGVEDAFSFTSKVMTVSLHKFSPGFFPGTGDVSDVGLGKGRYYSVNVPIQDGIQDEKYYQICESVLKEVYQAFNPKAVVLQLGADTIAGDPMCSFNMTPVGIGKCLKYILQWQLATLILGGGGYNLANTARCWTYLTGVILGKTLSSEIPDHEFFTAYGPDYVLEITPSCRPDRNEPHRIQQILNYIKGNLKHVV

Sequence of Histone deacetylase 3 (O15379 whole entry): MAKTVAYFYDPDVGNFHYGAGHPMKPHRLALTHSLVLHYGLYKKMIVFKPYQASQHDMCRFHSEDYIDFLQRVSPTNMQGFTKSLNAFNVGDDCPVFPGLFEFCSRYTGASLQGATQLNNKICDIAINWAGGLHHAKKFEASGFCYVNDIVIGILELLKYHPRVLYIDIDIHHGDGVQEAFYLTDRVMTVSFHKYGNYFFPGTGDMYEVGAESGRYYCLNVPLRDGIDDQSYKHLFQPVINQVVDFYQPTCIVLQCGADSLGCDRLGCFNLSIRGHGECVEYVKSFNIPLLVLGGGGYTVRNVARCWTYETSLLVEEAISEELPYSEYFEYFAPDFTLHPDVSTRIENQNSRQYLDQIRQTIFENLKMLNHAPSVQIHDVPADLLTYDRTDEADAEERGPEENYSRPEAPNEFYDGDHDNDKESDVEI
Sequence of Histone deacetylase 1 (Q13547 whole entry): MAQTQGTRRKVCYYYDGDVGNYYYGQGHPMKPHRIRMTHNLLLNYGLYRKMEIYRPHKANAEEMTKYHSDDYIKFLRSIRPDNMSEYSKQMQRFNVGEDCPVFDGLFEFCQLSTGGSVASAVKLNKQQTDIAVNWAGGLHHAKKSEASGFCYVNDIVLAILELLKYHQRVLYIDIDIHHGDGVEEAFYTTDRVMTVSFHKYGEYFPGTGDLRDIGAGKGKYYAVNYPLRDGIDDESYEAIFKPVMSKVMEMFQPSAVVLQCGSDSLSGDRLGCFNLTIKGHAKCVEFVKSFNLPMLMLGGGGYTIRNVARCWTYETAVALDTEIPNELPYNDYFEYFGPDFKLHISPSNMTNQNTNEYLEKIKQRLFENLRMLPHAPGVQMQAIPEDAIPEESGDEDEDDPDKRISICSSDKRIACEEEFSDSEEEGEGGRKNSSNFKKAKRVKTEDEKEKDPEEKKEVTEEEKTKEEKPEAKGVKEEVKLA
Sequence of Histone deacetylase 2 (Q92769 whole entry): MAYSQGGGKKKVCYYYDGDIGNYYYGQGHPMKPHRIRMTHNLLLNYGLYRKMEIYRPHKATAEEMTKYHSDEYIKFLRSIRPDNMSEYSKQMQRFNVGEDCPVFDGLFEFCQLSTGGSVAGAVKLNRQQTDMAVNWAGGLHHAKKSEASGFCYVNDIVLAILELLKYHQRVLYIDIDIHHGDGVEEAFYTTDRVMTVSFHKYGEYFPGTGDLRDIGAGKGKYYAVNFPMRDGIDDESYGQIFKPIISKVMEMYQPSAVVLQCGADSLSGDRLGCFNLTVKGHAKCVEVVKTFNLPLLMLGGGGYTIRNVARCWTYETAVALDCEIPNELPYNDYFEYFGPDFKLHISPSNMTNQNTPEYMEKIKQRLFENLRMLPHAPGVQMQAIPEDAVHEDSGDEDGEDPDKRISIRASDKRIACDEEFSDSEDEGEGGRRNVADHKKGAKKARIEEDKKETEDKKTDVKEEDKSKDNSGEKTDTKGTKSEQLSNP

## CCC(=O)CCCCC[C@H](NC(=O)C1CN(C)C1)c1[nH]c(-c2ccccc2)nc1C(N)=O
Histone deacetylase 1
  IC50: 1.9 nM
Histone deacetylase 3
  IC50: 2.5 nM
[1]
  Vdu: 45 L/kg
[2]
  Papp: 1.1 ×10⁻⁶ cm/s
[3]
  half-life: 384 min
Histone deacetylase 2
  IC50: 18.1 nM
[4]
  EC50: 294 nM
[5]
  bioavailability: 0%
[6]
  IC50: 9.83 µM
[7]
  CL free: 166 mL/min/kg
[8]
  EC50: 269 nM
Histone deacetylase 8
  IC50: 5.42 µM

Reference: ChEMBL document CHEMBL4665726, “Development of a selective HDAC inhibitor aimed at reactivating the HIV latent reservoir” (Bioorg Med Chem Lett, 2020)
